One compound from ChEMBL document CHEMBL2321783, “Structure-activity relationships of peptides incorporating a bioactive reverse-turn heterocycle at the melanocortin receptors: identification of a 5800-fold mouse melanocortin-3 receptor (mMC3R) selective antagonist/partial agonist versus the mouse melanocortin-4 receptor (mMC4R)” (J Med Chem, 2013) can be followed below.

The structures appear in SMILES notation.

Test [1] concerns the target Melanocortin receptor 3 (Mus musculus) (UniProt P33033). Briefly: Partial agonist activity at mouse MC3 receptor expressed in HEK293 cells at 10^-4 M to 10^-12 M after 6 hrs by cAMP-based beta-galactosidase reporter gene assay. The class given is functional, cell-based. Put shortly: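 In the mMC3R HEK-293 CRE/β-galactosidase reporter assay, cells were exposed 6 h to peptide at 10^-4 to 10^-12 M in IBMX/BSA medium. Maximal efficacy is expressed relative to NDP-MSH run on the same plate.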
Background: Reporter assays use an easily measured gene product as a stand-in for the process of interest.

In a further test the target is Melanocortin receptor 3 (Mus musculus, UniProt P33033). Put plainly: Antagonist activity at mouse MC3 receptor expressed in HEK293 cells after 6 hrs by cAMP-based beta-galactosidase reporter gene assay. The test is classed as functional, cell-based. To be noted: read-out: pA2 (converted).
The species named for another test is Mus musculus. Briefly: Selectivity for mouse MC3 receptor over mouse MC4 receptor.

Chain of Melanocortin receptor 3 (P33033 whole entry): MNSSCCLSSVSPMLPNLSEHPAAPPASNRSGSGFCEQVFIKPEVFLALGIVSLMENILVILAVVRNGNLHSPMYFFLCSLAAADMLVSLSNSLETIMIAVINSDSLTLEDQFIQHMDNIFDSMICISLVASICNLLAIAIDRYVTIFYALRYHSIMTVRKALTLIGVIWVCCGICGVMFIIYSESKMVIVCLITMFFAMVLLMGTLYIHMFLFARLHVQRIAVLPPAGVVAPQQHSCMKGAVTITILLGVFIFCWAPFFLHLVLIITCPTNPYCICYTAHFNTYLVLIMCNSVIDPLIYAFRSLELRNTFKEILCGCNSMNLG
Chain of Melanocortin receptor 3 (Mus musculus) (P33033 whole entry): as above

The term Emax denotes the greatest response seen or fitted, relative to the assay's reference. Regarding `C[C@@H]1NC(=O)[C@H](CC(N)=O)NC(=O)[C@H](Cc2c[nH]c3ccccc23)N2C[C@H](CCCNC(=N)N)NC(=O)[C@@H](CSCC2=O)NC(=O)[C@@H](Cc2ccc(-c3ccccc3)cc2)NC(=O)[C@H](Cc2cnc[nH]2)NC(=O)[C@@H](NC(=O)[C@@H](N)Cc2ccc(O)cc2)CSSC[C@@H](C(=O)N[C@@H](Cc2ccc(O)cc2)C(N)=O)NC(=O)[C@H](Cc2ccccc2)NC1=O`, the Emax in test [1] is 10%. The Kb at Melanocortin receptor 3 is 0.126 nM. Moreover, the Selectivity ratio in the test filed under Mus musculus worked out at 5800.
